Test results reported in ChEMBL document CHEMBL3044526, “Synthesis, fungicidal activity, and QSAR of pyridazinonethiadiazoles” (2002).

System: Puccinia recondita
Assay: Antifungal activity against Puccinia recondita wheat leaves treated as foliar spray after 10 days relative to triadimefon
Format: functional
Method in brief: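 Susceptible wheat cv. Ming-Xian 169 (10 germinating seeds per pot) was grown in a greenhouse at 15-20 °C and inoculated with P. recondita, then held 24 h in a moist chamber. Once the leaves were dry, each pot got a 10 mL spray of compound solution. Percent disease control versus untreated pots was scored 10 days later, in triplicate. Triadimefon (100 ppm) was run alongside. D = lg[a/(100−a)] − lg Mw.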

SMILES	inhibition (INH)
Cc1cc(=O)c(-c2nnc(Nc3cccc(C(F)(F)F)c3)s2)nn1-c1ccccc1Cl	70%
Cc1cc(=O)c(-c2nnc(Nc3ccccc3F)s2)nn1-c1ccccc1Cl	10%
Cc1cc(=O)c(-c2nnc(Nc3ccccc3)s2)nn1-c1ccccc1Cl	10%
Cc1cc(=O)c(-c2nnc(Nc3ccccc3F)s2)nn1-c1ccccc1	50%
Cc1cc(=O)c(-c2nnc(Nc3cccc(C(F)(F)F)c3)s2)nn1-c1ccccc1	60%
Cc1cc(=O)c(-c2nnc(Nc3cccc(C(F)(F)F)c3)s2)nn1-c1c(Cl)cccc1Cl	50%
Cc1cc(=O)c(-c2nnc(Nc3ccccc3F)s2)nn1-c1c(Cl)cccc1Cl	30%
Cc1cc(=O)c(-c2nnc(Nc3cccc(C(F)(F)F)c3)s2)nn1-c1ccc(Cl)cc1	60%
Cc1cc(=O)c(-c2nnc(Nc3ccccc3F)s2)nn1-c1ccc(Cl)cc1	50%
Cc1cc(=O)c(-c2nnc(Nc3ccccc3F)s2)nn1-c1cc(Cl)c(Cl)cc1Cl	60%
Cc1cc(=O)c(-c2nnc(Nc3cccc(C(F)(F)F)c3)s2)nn1-c1cc(Cl)c(Cl)cc1Cl	70%
Cc1ccc(-n2nc(-c3nnc(Nc4cccc(C(F)(F)F)c4)s3)c(=O)cc2C)c(C)c1	90%
Cc1ccc(-n2nc(-c3nnc(Nc4ccccc4F)s3)c(=O)cc2C)c(C)c1	90%
Cc1cc(=O)c(-c2nnc(Nc3ccccc3F)s2)nn1-c1ccc(Cl)cc1Cl	80%
Cc1cc(=O)c(-c2nnc(Nc3cccc(C(F)(F)F)c3)s2)nn1-c1ccc(Cl)cc1Cl	90%
Cc1cc(=O)c(-c2nnc(Nc3ccccc3)s2)nn1-c1ccc(Cl)cc1Cl	20%
